The species entered for assay [1] is Rattus norvegicus. The assay can be described thus: To inhibit high affinity uptake of [3H]dopamine (DA) into nerve endings (synaptosomes) prepared from various regions of the rat brain. Format: functional. Put shortly: (§1)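 Radiolabelled monoamine uptake inhibition. Six drug concentrations, each in triplicate, chosen from preliminary screens to bracket the approximate IC50.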

Assay [2] addresses T1, Sodium-dependent dopamine transporter (Rattus norvegicus, UniProt P23977). The assay can be described thus: Inhibition of [3H]mazindol binding to dopamine transporter of rat striatal membranes. Format: cell membranes, Membrane.
The species entered for assay [3] is Rattus norvegicus. Description: To inhibit high affinity uptake of [3H]NE into nerve endings (synaptosomes) prepared from various regions of the rat brain. It counts as functional. Put shortly:
as §1

In assay [4] the target is T1, Sodium-dependent dopamine transporter. Description: Inhibition of high affinity uptake of [3H]dopamine into nerve endings (synaptosomes) prepared from various regions of the rat brain. Format: subcellular. Put shortly:
as §1

The species named for assay [5] is Rattus norvegicus. The assay can be described thus: To inhibit high affinity uptake of [3H]5-HT into nerve endings (synaptosomes) prepared from various regions of the rat brain. It counts as functional. Put shortly: as §1

T1 sequence (P23977 whole entry): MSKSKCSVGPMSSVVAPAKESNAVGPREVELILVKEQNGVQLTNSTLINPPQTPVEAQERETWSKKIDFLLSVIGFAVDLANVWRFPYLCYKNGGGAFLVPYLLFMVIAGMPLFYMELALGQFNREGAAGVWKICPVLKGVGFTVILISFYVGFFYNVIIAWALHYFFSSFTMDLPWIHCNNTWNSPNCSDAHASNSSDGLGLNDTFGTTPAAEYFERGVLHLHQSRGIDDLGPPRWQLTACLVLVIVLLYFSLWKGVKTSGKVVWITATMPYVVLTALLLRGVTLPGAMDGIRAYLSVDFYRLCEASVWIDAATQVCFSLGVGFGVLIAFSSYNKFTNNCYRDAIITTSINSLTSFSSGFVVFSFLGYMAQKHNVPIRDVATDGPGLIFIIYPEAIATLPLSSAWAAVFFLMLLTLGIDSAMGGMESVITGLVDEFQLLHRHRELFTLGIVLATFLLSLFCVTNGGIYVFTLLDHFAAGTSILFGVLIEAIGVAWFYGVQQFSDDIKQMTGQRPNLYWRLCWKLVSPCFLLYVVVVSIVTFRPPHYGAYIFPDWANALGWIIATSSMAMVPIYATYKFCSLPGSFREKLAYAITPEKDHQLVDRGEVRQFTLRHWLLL

The molecule `Cc1ccc(C2C[C@H]3CC4OC(=O)C2C4N3C)cc1` (stereo partly drawn) had a Ki in the assay filed under Rattus norvegicus [1] of 25000 nM. This counts as double-digit micromolar.
In the case of `CCCC1C2CC[C@H](C[C@@H]1c1ccc(C)cc1)N2C` (stereo partly drawn), the Ki is 21 nM in assay [2], 6.3 nM in the assay listed under Rattus norvegicus [3], 51.8 nM in assay [4] and 80.2 nM in the assay filed under Rattus norvegicus [5].
Take `COC(=O)[C@@H]1C2CC[C@H](C[C@@H]1c1ccccc1)N2C`: the Ki in assay [2] came to 89.4 nM; in the assay filed under Rattus norvegicus [3] it was 37.2 nM; in the assay listed under Rattus norvegicus [5], 173 nM.
With `COC(=O)[C@H]1C2C(O)C[C@H](C[C@@H]1c1ccc(C)cc1)N2C` (stereo partly drawn), the Ki in assay [2] worked out at 2900 nM; in the assay listed under Rattus norvegicus [3] it was 1000 nM; in assay [4], 5600 nM; in the assay listed under Rattus norvegicus [5], 3000 nM.
For `COC(=O)[C@@H]1C2C[C@H](O)[C@H](C[C@@H]1c1ccc(C)cc1)N2C`, the inhibition constant (Ki) was 154 nM in the assay filed under Rattus norvegicus [3] and 6700 nM in the assay filed under Rattus norvegicus [5].
Turning to `COC(=O)[C@H]1C2[C@H](O)C[C@H](C[C@H]1c1ccc(C)cc1)N2C`, the Ki in assay [2] is 135 nM; in the assay filed under Rattus norvegicus [3], 60.9 nM.
For `COC(=O)[C@@H]1C2C(O)C[C@H](C[C@@H]1c1ccc(C)cc1)N2C` (stereo partly drawn), the Ki worked out at 25.2 nM in assay [2], 44.7 nM in the assay filed under Rattus norvegicus [3], 39.2 nM in assay [4] and 581 nM in the assay filed under Rattus norvegicus [5].
The corresponding values for `COC(=O)[C@H]1C2[C@@H](O)C[C@H](C[C@H]1c1ccc(C)cc1)N2C` (stereo in doubt; 14b) are 1400 nM, 300 nM, 2900 nM and more than 100000 nM.
With `COC(=O)[C@H]1C2[C@@H](O)C[C@H](C[C@H]1c1ccc(C)cc1)N2C` (stereo in doubt; 19b), the Ki in assay [2] amounted to 540 nM; in assay [4] it was 676 nM.
On to `COC(=O)[C@H]1[C@@H](OC(=O)c2ccccc2)C[C@@H]2CC[C@H]1N2C` [COCAINE], for which the results for the Ki in the assay listed under Rattus norvegicus [3] and in the assay listed under Rattus norvegicus [5] were 108 nM and 155 nM, respectively.
